Experiments:
[1] = In vitro glutathione peroxidase activity at 2*10e-7M using hydrogen peroxide, activity given in percentage of ebselen''s activity; format: functional
[2] = In vitro glutathione peroxidase activity at 2*10e-7M using tert-butyl hydroperoxide, activity given in percentage of ebselen''s activity; format: functional
Rattus norvegicus [3] = experiment: Tested for acute anti-inflammatory activity of the antirat serum-induced edema in rats at dose of 30 mg/kg at time interval- 0.5 hr; format: functional
Outline: (§1)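 Fasted Wistar rats (200–240 g), six per group, receive drug orally in 2% gelatin. One hour later, 0.1 mL rabbit antirat serum is injected subplantar into the hind paw. Paw volume is measured by water plethysmometry at injection and at 0.5, 1, 2, 3 and 4 h. Results are percent inhibition of swelling versus vehicle-treated rats.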

Rattus norvegicus [4] = experiment: Tested for acute anti-inflammatory activity of the antirat serum-induced edema in rats at dose of 30 mg/kg at time interval- 1 hr; format: functional; outline: as §1
Rattus norvegicus [5] = experiment: Tested for acute anti-inflammatory activity of the antirat serum-induced edema in rats at dose of 30 mg/kg at time interval- 2 hr; format: functional; outline: as §1
Rattus norvegicus [6] = experiment: Tested for acute anti-inflammatory activity of carrageenan-induced foot edema in rats at dose of 100 mg/kg at time interval- 0.5 hr; format: functional
Outline: as §1, with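 “2% carrageenan in […]” for “rabbit antirat serum”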

Rattus norvegicus [7] = experiment: Tested for acute anti-inflammatory activity of carrageenan-induced foot edema in rats at dose of 100 mg/kg at time interval- 1 hr; format: functional
Outline: as §1, with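 “2% carrageenan in […]” for “rabbit antirat serum”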

Rattus norvegicus [8] = experiment: Tested for acute anti-inflammatory activity of carrageenan-induced foot edema in rats at dose of 100 mg/kg at time interval- 3h; format: functional
Outline: as §1, with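 “2% carrageenan in […]” for “rabbit antirat serum”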

Rattus norvegicus [9] = experiment: Tested for acute anti-inflammatory activity of carrageenan-induced foot edema in rats at dose of 100 mg/kg at time interval- 4 hr; format: functional
Outline: as §1, with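 “2% carrageenan in […]” for “rabbit antirat serum”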

Rattus norvegicus [10] = experiment: Tested for acute anti-inflammatory activity of carrageenan-induced foot edema in rats at dose of 30 mg/kg at time interval- 0.5 hr; format: functional
Outline: as §1, with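 “2% carrageenan in […]” for “rabbit antirat serum”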

Rattus norvegicus [11] = experiment: Tested for acute anti-inflammatory activity of carrageenan-induced foot edema in rats at dose of 30 mg/kg at time interval- 1 hr; format: functional
Outline: as §1, with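 “2% carrageenan in […]” for “rabbit antirat serum”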

Rattus norvegicus [12] = experiment: Tested for acute anti-inflammatory activity of carrageenan-induced foot edema in rats at dose of 30 mg/kg at time interval- 3h; format: functional
Outline: as §1, with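 “2% carrageenan in […]” for “rabbit antirat serum”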

Rattus norvegicus [13] = experiment: Tested for acute anti-inflammatory activity of carrageenan-induced foot edema in rats at dose of 30 mg/kg at time interval- 4 hr; format: functional
Outline: as §1, with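 “2% carrageenan in […]” for “rabbit antirat serum”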

Rattus norvegicus [14] = experiment: Tested for acute anti-inflammatory activity of the antirat serum-induced edema in rats at dose of 30 mg/kg at time interval- 3h; format: functional; outline: as §1
Rattus norvegicus [15] = experiment: Tested for acute anti-inflammatory activity of the antirat serum-induced edema in rats at dose of 30 mg/kg at time interval- 4 hr; format: functional; outline: as §1
Rattus norvegicus [16] = experiment: Tested for acute anti-inflammatory activity of the antirat serum-induced edema in rats at dose of 3 mg/kg at time interval- 1 hr; format: functional; outline: as §1
Rattus norvegicus [17] = experiment: Tested for acute anti-inflammatory activity of the antirat serum-induced edema in rats at dose of 3 mg/kg at time interval- 2 hr; format: functional; outline: as §1
Rattus norvegicus [18] = experiment: Tested for acute anti-inflammatory activity of the antirat serum-induced edema in rats at dose of 3 mg/kg at time interval- 3h; format: functional; outline: as §1
Rattus norvegicus [19] = experiment: Tested for acute anti-inflammatory activity of the antirat serum-induced edema in rats at dose of 3 mg/kg at time interval- 4 hr; format: functional; outline: as §1
Rattus norvegicus [20] = experiment: Tested for acute anti-inflammatory activity of carrageenan-induced foot edema in rats at dose of 3 mg/kg at time interval- 0.5 hr; format: functional
Outline: as §1, with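 “2% carrageenan in […]” for “rabbit antirat serum”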

Rattus norvegicus [21] = experiment: Tested for acute anti-inflammatory activity of carrageenan-induced foot edema in rats at dose of 3 mg/kg at time interval- 1 hr; format: functional
Outline: as §1, with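 “2% carrageenan in […]” for “rabbit antirat serum”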

Rattus norvegicus [22] = experiment: Tested for acute anti-inflammatory activity of carrageenan-induced foot edema in rats at dose of 3 mg/kg at time interval- 2 hr; format: functional
Outline: as §1, with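 “2% carrageenan in […]” for “rabbit antirat serum”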

Rattus norvegicus [23] = experiment: Tested for acute anti-inflammatory activity of carrageenan-induced foot edema in rats at dose of 3 mg/kg at time interval- 3h; format: functional
Outline: as §1, with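 “2% carrageenan in […]” for “rabbit antirat serum”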

Rattus norvegicus [24] = experiment: Tested for acute anti-inflammatory activity of carrageenan-induced foot edema in rats at dose of 3 mg/kg at time interval- 4 hr; format: functional
Outline: as §1, with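 “2% carrageenan in […]” for “rabbit antirat serum”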

Rattus norvegicus [25] = experiment: Tested for acute anti-inflammatory activity of the antirat serum-induced edema in rats at dose of 100 mg/kg at time interval- 0.5 hr; format: functional; outline: as §1
Rattus norvegicus [26] = experiment: Tested for acute anti-inflammatory activity of the antirat serum-induced edema in rats at dose of 100 mg/kg at time interval- 1 hr; format: functional; outline: as §1
Rattus norvegicus [27] = experiment: Tested for acute anti-inflammatory activity of the antirat serum-induced edema in rats at dose of 100 mg/kg at time interval- 2 hr; format: functional; outline: as §1
Rattus norvegicus [28] = experiment: Tested for acute anti-inflammatory activity of the antirat serum-induced edema in rats at dose of 100 mg/kg at time interval- 3h; format: functional; outline: as §1
Rattus norvegicus [29] = experiment: Tested for acute anti-inflammatory activity of the antirat serum-induced edema in rats at dose of 100 mg/kg at time interval- 4 hr; format: functional; outline: as §1
Rattus norvegicus [30] = experiment: Tested for acute anti-inflammatory activity of carrageenan-induced foot edema in rats at dose of 30 mg/kg at time interval- 2 hr; format: functional
Outline: as §1, with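 “2% carrageenan in […]” for “rabbit antirat serum”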

Rattus norvegicus [31] = experiment: Tested for acute anti-inflammatory activity of carrageenan-induced foot edema in rats at dose of 100 mg/kg at time interval- 2 hr; format: functional
Outline: as §1, with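 “2% carrageenan in […]” for “rabbit antirat serum”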

Rattus norvegicus [32] = experiment: Tested for acute anti-inflammatory activity of the antirat serum-induced edema in rats at dose of 3 mg/kg at time interval- 0.5 hr; format: functional; outline: as §1
[33] = Inhibition of spontaneous lipid peroxidation at 10e-5 M in rat brain homogenate
[34] = Inhibition of [Fe(2+)]/ascorbate-induced lipid peroxidation at 10e-5 M in rat brain homogenate

| Structure (SMILES) | GSH-Px activity [1] | GSH-Px activity [2] | inhibition in vivo at 30 mg/kg (Rattus norvegicus [3]) [%] | inhibition in vivo at 30 mg/kg (Rattus norvegicus [4]) [%] | inhibition in vivo at 30 mg/kg (Rattus norvegicus [5]) [%] | inhibition in vivo at 100 mg/kg (Rattus norvegicus [6]) [%] | inhibition in vivo at 100 mg/kg (Rattus norvegicus [7]) [%] | inhibition in vivo at 100 mg/kg (Rattus norvegicus [8]) [%] | inhibition in vivo at 100 mg/kg (Rattus norvegicus [9]) [%] | inhibition in vivo at 30 mg/kg (Rattus norvegicus [10]) [%] | inhibition in vivo at 30 mg/kg (Rattus norvegicus [11]) [%] | inhibition in vivo at 30 mg/kg (Rattus norvegicus [12]) [%] | inhibition in vivo at 30 mg/kg (Rattus norvegicus [13]) [%] | inhibition in vivo at 30 mg/kg (Rattus norvegicus [14]) [%] | inhibition in vivo at 30 mg/kg (Rattus norvegicus [15]) [%] | inhibition in vivo at 3 mg/kg (Rattus norvegicus [16]) [%] | inhibition in vivo at 3 mg/kg (Rattus norvegicus [17]) [%] | inhibition in vivo at 3 mg/kg (Rattus norvegicus [18]) [%] | inhibition in vivo at 3 mg/kg (Rattus norvegicus [19]) [%] | inhibition in vivo at 3 mg/kg (Rattus norvegicus [20]) [%] | also measured |
| --- | --- | --- | --- | --- | --- | --- | --- | --- | --- | --- | --- | --- | --- | --- | --- | --- | --- | --- | --- | --- | --- |
| O=C(c1ccccc1)c1ccc2[nH]c(=O)[se]c2c1 | 0 | 0 | -9.8 | 5.3 | 25.6 | -76.2 | 9.9 | 58.5 | 55.5 | -22.2 | 14.2 | 35.6 | 26.1 | 19.7 | 25.2 | -16.7 | -10.7 | -14.1 | -1.4 | -42.9 | inhibition in vivo at 3 mg/kg (Rattus norvegicus [21]): -7.8%; inhibition in vivo at 3 mg/kg (Rattus norvegicus [22]): 27.8%; inhibition in vivo at 3 mg/kg (Rattus norvegicus [23]): 27.5%; inhibition in vivo at 3 mg/kg (Rattus norvegicus [24]): 9.6%; inhibition in vivo at 100 mg/kg (Rattus norvegicus [25]): -0.5%; inhibition in vivo at 100 mg/kg (Rattus norvegicus [26]): 6%; inhibition in vivo at 100 mg/kg (Rattus norvegicus [27]): 12.7%; inhibition in vivo at 100 mg/kg (Rattus norvegicus [28]): 18%; inhibition in vivo at 100 mg/kg (Rattus norvegicus [29]): 19.3%; inhibition in vivo at 30 mg/kg (Rattus norvegicus [30]): 31.7%; inhibition in vivo at 100 mg/kg (Rattus norvegicus [31]): 51.6%; inhibition in vivo at 3 mg/kg (Rattus norvegicus [32]): -41.8%; inhibition [33]: 0%; inhibition [34]: -3% |
| Nc1ccc(C(=O)c2ccccc2)cc1[Se][Se]c1cc(C(=O)c2ccccc2)ccc1N | 261 | 300 | -23.4 | -18.2 | 0.7 | -27 | 40.4 | 9.2 | 5 | -20.6 | 43.3 | 13.7 | 8.5 | -3.7 | 5.5 | -7.9 | -3.3 | 0.2 | 4.8 | -33.3 | inhibition in vivo at 3 mg/kg (Rattus norvegicus [21]): 39%; inhibition in vivo at 3 mg/kg (Rattus norvegicus [22]): 45%; inhibition in vivo at 3 mg/kg (Rattus norvegicus [23]): 32.9%; inhibition in vivo at 3 mg/kg (Rattus norvegicus [24]): 18.2%; inhibition in vivo at 100 mg/kg (Rattus norvegicus [25]): -37.5%; inhibition in vivo at 100 mg/kg (Rattus norvegicus [26]): 7.2%; inhibition in vivo at 100 mg/kg (Rattus norvegicus [27]): 4.9%; inhibition in vivo at 100 mg/kg (Rattus norvegicus [28]): -3.9%; inhibition in vivo at 100 mg/kg (Rattus norvegicus [29]): 2%; inhibition in vivo at 30 mg/kg (Rattus norvegicus [30]): 18.7%; inhibition in vivo at 100 mg/kg (Rattus norvegicus [31]): 29.2%; inhibition in vivo at 3 mg/kg (Rattus norvegicus [32]): -16.8%; inhibition [33]: 87%; inhibition [34]: 95% |
| O=c1c2ccccc2[se]n1-c1ccccc1 [EBSELEN] | 100 | 100 | -19.6 | -3.8 | 8.2 | -93.6 | 26.9 | 13.7 | 0.6 | -54 | 47.5 | -4.1 | -7.5 | 3.7 | 7.9 | 2.3 | -1.1 | -6.6 | -2.6 | -63.5 | inhibition in vivo at 3 mg/kg (Rattus norvegicus [21]): 29.1%; inhibition in vivo at 3 mg/kg (Rattus norvegicus [22]): 30.3%; inhibition in vivo at 3 mg/kg (Rattus norvegicus [23]): 21.4%; inhibition in vivo at 3 mg/kg (Rattus norvegicus [24]): 13.5%; inhibition in vivo at 100 mg/kg (Rattus norvegicus [25]): 4.9%; inhibition in vivo at 100 mg/kg (Rattus norvegicus [26]): 15.9%; inhibition in vivo at 100 mg/kg (Rattus norvegicus [27]): 22%; inhibition in vivo at 100 mg/kg (Rattus norvegicus [28]): 16.7%; inhibition in vivo at 100 mg/kg (Rattus norvegicus [29]): 16.3%; inhibition in vivo at 30 mg/kg (Rattus norvegicus [30]): 10.2%; inhibition in vivo at 100 mg/kg (Rattus norvegicus [31]): 18.4%; inhibition in vivo at 3 mg/kg (Rattus norvegicus [32]): -9.8% |

— ChEMBL document CHEMBL1127451, “Benzoselenazolinone derivatives designed to be glutathione peroxidase mimetics feature inhibition of cyclooxygenase/5-lipoxygenase pathways and anti-inflammatory activity” (1994)
